The sample as a whole holds a higher share of hits than the screen did.
T cruzi HTS = intracellular Trypanosoma cruzi inhibition | AID 651903 | activity score (inhibition), % at 5.01 µM | intracellular Trypanosoma cruzi in host cells, plate reader | 22,000 compounds, 4.9% hits; in the data active = activity score above about 55%; inconclusive = no clear call, values can overlap the other calls;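 also: parasites and compound incubated about four days before reading; 0% = median of neutral control wells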
A1 apoptosis 2 = A1 inhibition read as caspase activation; 24,000 tested, under 10 active; AID 2465; MEF A1-2A-BIM cells, caspase-Glo luminescence, 3 h; percent of clofoctol response, DMSO zero; caspase activation, % (test concentration not listed); in the data active = caspase activation above about 5.9%; inconclusive = no clear call, values can overlap the other calls; inactive = below about 2.2%
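system = A1-2A-BIM-expressing MEF cells | quantity = 2500 MEF cells/well | dosing = 50 nL compound per well, pinned | schedule = overnight cell settling, then 3 h compound exposure, 37 °C | signal = luminescence from DEVD-luciferin Caspase-Glo reagent, 1:1 in 50 mM HEPES, 1 h RT | read-out = Caspase-3/7 activation, seen as rise in luminescence signal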
INS-1E ATP HTS = INS-1E beta cell protection from cytokine death. AID 488910. INS-1E cytokine-induced death, ATP luminescence, 48 h; normalised: neutral wells 0, positive control 100. protection from cytokine-induced ATP loss, % at 10 µM. 20,000 compounds, 0.1% hits;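 active = mean replicate protection from cytokine-induced ATP loss at least 50% and at least 75% of replicates each reaching 50%; inconclusive = meets only one of the two criteria, mean or replicate share; inactive = fails both the mean and replicate share criteria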
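Assay system – rat INS-1E insulinoma cell line · Quantity – 8000 cells per well · Buffer or medium – RPMI without phenol red, 5% FBS · Schedule – 48 h co-treatment, 10 min post-lysis read · Technique – luminescent ATP assay (CellTiter-Glo)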
An asterisk follows results filed as active; u = inconclusive; x = not tested or not shown.

SMILES | T cruzi HTS | A1 apoptosis 2 | INS-1E ATP HTS
C[C@H]1CN([C@@H](C)CO)C(=O)Cc2cc(NC(=O)Nc3ccc(C(F)(F)F)cc3)ccc2O[C@H]1CN(C)Cc1ccccc1 | 70* | x | -89
C[C@H]1CN([C@@H](C)CO)C(=O)Cc2cc(NS(=O)(=O)c3ccccc3)ccc2O[C@@H]1CN(C)S(=O)(=O)c1ccc(Cl)cc1 | 5 | 1 | 6
C[C@@H]1CN([C@@H](C)CO)C(=O)c2cc(N(C)C)ccc2O[C@@H]1CN(C)Cc1ccc(C(=O)Nc2ccccc2N)cc1 | 61* | x | 28
C[C@H](CO)N1C[C@H](C)[C@H](CN(C)Cc2ccc(Oc3ccccc3)cc2)Oc2c(NC(=O)c3ccc(-c4nccs4)cc3)cccc2C1=O | 86* | x | -70
COc1ccc(CN(C)C[C@@H]2Oc3ccc(NS(=O)(=O)c4ccccc4)cc3CC(=O)N([C@@H](C)CO)C[C@@H]2C)cc1 | 17 | x | 4
C[C@@H]1CN([C@@H](C)CO)C(=O)Cc2cc(NS(=O)(=O)c3ccc(Cl)cc3)ccc2O[C@H]1CN(C)Cc1ccc(Oc2ccccc2)cc1 | x | 1 | x
C[C@@H]1CN([C@H](C)CO)C(=O)c2cc(NC(=O)Nc3ccc(C(F)(F)F)cc3)ccc2O[C@H]1CN(C)S(=O)(=O)c1ccc(F)cc1 | 65* | -2 | -30
C[C@@H]1CN([C@@H](C)CO)C(=O)Cc2cc(NC(=O)Nc3cccc4ccccc34)ccc2O[C@H]1CN(C)Cc1ccccc1 | x | 1 | x
CC(C)NC(=O)Nc1ccc2c(c1)CC(=O)N([C@@H](C)CO)C[C@H](C)[C@@H](CN(C)CC1CCCCC1)O2 | 1 | 0 | -2
CC(C)NC(=O)Nc1ccc2c(c1)C(=O)N([C@@H](C)CO)C[C@H](C)[C@H](CN(C)C(=O)CCCN(C)C)OCCCC[C@H](C)O2 | x | 0 | x
O=C(NO)c1ccc(C(=O)N/N=C/c2ccc(O)cc2O)cc1 | 18 | -2 | -7
Cc1ccccc1/C=N/NC(=O)c1ccccc1O | -13 | -6 | -28
C[C@H]1CN([C@@H](C)CO)C(=O)c2cccc(NC(=O)c3ccc(-c4nccs4)cc3)c2O[C@@H]1CN(C)Cc1ccc(-c2ccccc2)cc1 | 70* | -1 | -29
C[C@H](CO)N1C[C@H](C)[C@@H](CN(C)Cc2ccc3c(c2)OCO3)Oc2ccc(NC(=O)C3CCCCC3)cc2CC1=O | x | 0 | x
C[C@H](CO)N1C[C@H](C)[C@@H](CN(C)C(=O)CCCN(C)C)OCCCC[C@H](C)Oc2ccc(NC(=O)NC3CCCCC3)cc2C1=O | x | -1 | x
COc1ccc(NC(=O)N(C)C[C@@H]2Oc3c(NC(=O)C4CCCCC4)cccc3C(=O)N([C@H](C)CO)C[C@H]2C)cc1 | -3 | 0 | 0
C[C@@H]1CN([C@H](C)CO)C(=O)Cc2cc(N(C)C)ccc2O[C@H]1CN(C)S(=O)(=O)c1ccc(F)cc1 | 4 | x | 6
C[C@H]1CN([C@@H](C)CO)C(=O)Cc2cc(NS(=O)(=O)c3ccc(Cl)cc3)ccc2O[C@@H]1CN(C)Cc1ccc(-c2ccccc2)cc1 | 61* | x | 3
C[C@H]1CN([C@@H](C)CO)C(=O)Cc2cc(NC(=O)Nc3ccc(C(F)(F)F)cc3)ccc2O[C@H]1CN(C)Cc1ccc(Cl)c(Cl)c1 | 78* | 2 | -95
C[C@H](CO)N1C[C@H](C)[C@H](CN(C)Cc2cccc(C(F)(F)F)c2)Oc2ncc(-c3ccc(F)cc3)cc2C1=O | 59* | x | x
C[C@@H]1CN([C@H](C)CO)C(=O)c2cccc(NC(=O)c3ccncc3)c2O[C@H]1CN(C)Cc1ccc(-c2ccccc2)cc1 | 84* | x | -22
O=C(N/N=C/c1ccc(O)c(O)c1O)c1ccccc1O | 57* | -5 | -19
C[C@@H]1CN([C@H](C)CO)C(=O)Cc2cc(NS(=O)(=O)c3ccc(F)cc3)ccc2O[C@@H]1CN(C)Cc1ccccc1 | 62* | 0 | -6
C[C@H]1CN([C@@H](C)CO)C(=O)c2cccc(NS(=O)(=O)c3cccs3)c2O[C@H]1CN(C)C(=O)Nc1ccc(F)cc1 | -5 | 0 | 11
C[C@@H]1CN([C@H](C)CO)C(=O)c2cccc(NC(=O)Nc3ccc(C(F)(F)F)cc3)c2O[C@H]1CN(C)Cc1ccc(Cl)c(Cl)c1 | 87* | x | -36
SMILES | T cruzi HTS | A1 apoptosis 2 | INS-1E ATP HTS
C[C@@H]1CN([C@H](C)CO)C(=O)c2cccc(NC(=O)Nc3cccc4ccccc34)c2O[C@@H]1CN(C)Cc1ccc(C(=O)Nc2ccccc2N)cc1 | x | 0 | x
Cc1ccc(S(=O)(=O)Nc2ccc3c(c2)CC(=O)N([C@@H](C)CO)C[C@H](C)[C@H](CN(C)Cc2ccc(Cl)c(Cl)c2)O3)cc1 | 19 | x | 0
C[C@H](CO)N1C[C@H](C)[C@@H](CN(C)CC2CC2)Oc2c(NC(=O)c3nc4ccccc4s3)cccc2C1=O | 27 | 0 | -18
COc1ccc(S(=O)(=O)N(C)C[C@H]2Oc3ccc(NS(=O)(=O)c4ccc(Cl)cc4)cc3C(=O)N([C@H](C)CO)C[C@@H]2C)cc1 | 32 | -1 | -6
COc1ccc(NC(=O)N(C)C[C@H]2Oc3ccc(NC(=O)c4ccncc4)cc3C(=O)N([C@H](C)CO)C[C@@H]2C)cc1 | -9 | 0 | 1
C[C@H](CO)N1C[C@H](C)[C@@H](CN(C)S(=O)(=O)c2ccc(Oc3ccccc3)cc2)OCc2cnnn2CCCC1=O | 73* | 0 | x
C[C@H](CO)N1C[C@H](C)[C@@H](CN(C)Cc2ccc(Oc3ccccc3)cc2)Oc2ccc(NC(=O)Nc3cccc4ccccc34)cc2CC1=O | x | -1 | x
C[C@@H]1CN([C@H](C)CO)C(=O)c2cccc(NC(=O)Nc3ccc(C(F)(F)F)cc3)c2O[C@H]1CN(C)Cc1ccc(C(F)(F)F)cc1 | 37 | 0 | 10
C[C@@H]1CN([C@H](C)CO)C(=O)c2cc(NS(=O)(=O)c3ccc(F)cc3)ccc2O[C@H]1CN(C)Cc1ccc(Cl)c(Cl)c1 | 7 | x | -11
Cc1ccc(S(=O)(=O)Nc2ccc3c(c2)CC(=O)N([C@@H](C)CO)C[C@H](C)[C@@H](CN(C)Cc2ccc(C(F)(F)F)cc2)O3)cc1 | 62* | x | 0
CCCC(O)C#Cc1cnc2c(c1)C(=O)N([C@H](C)CO)C[C@H](C)[C@H](CN(C)S(=O)(=O)c1cccc(OC)c1)O2 (some centres undefined) | 14 | x | x
O=C(CCCCCC(=O)N/N=C/c1ccccc1O)NO | x | 0 | x

Screening data: PubChem, Broad Institute
